Laboratory results: ChEMBL document CHEMBL1133511, “Contribution of the adenine base to the activity of adenophostin A investigated using a base replacement strategy” (J Med Chem, 2000)

Legend:
Rattus norvegicus [1] = species: Rattus norvegicus; assay: Tested for percentage of intracellular calcium ion stores released in rat hepatocytes; type: functional, Hepatocyte
Procedure, shortened: (§1)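 Permeabilized rat hepatocytes loaded to steady state with 45Ca2+ (5 min, 37 °C) in cytosol-like medium (140 mM KCl, 20 mM NaCl, 2 mM MgCl2, 1 mM EGTA, 300 µM CaCl2, 20 mM Pipes, pH 7.0) with 1.5 mM ATP, creatine phosphate/kinase, 10 µM FCCP; 1.25 µM thapsigargin added, 30 s later agonist for 60 s; store 45Ca2+ by rapid filtration. Four-parameter logistic fit; means ± SEM, 6-15 experiments.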

Rattus norvegicus [2] = species: Rattus norvegicus; assay: Tested for concentration of ligand causing half maximal response of Calcium ion release from permeabilised hepatocytes; type: functional; details: Hepatocyte; procedure, shortened: as §1
[3] = Tested for equilibrium competition binding to InsP3 receptor in hepatic membranes using 1.3-1.8 nM [3H]Ins(1,4,5)P3 as the radioligand.; type: functional, cell membranes, Rattus norvegicus, Liver, Membrane
Procedure, shortened: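 Rat liver membranes (perfused, homogenized, Percoll-purified), 0.1 mg protein/tube in 50 mM Tris, 1 mM EDTA, pH 8.3, incubated 5 min at 4 °C with [3H]Ins(1,4,5)P3 plus competing ligand; bound separated by centrifugation (20000g, 5 min), counted by scintillation. Kd and Hill coefficient from equilibrium competition; means ± SEM of 4 independent experiments.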

In the case of `Nc1ncnc2c1ncn2[C@@H]1O[C@H](CO)[C@@H](O[C@H]2O[C@@H](CO)[C@@H](OP(=O)(O)O)[C@H](OP(=O)(O)O)[C@@H]2O)[C@H]1OP(=O)(O)O`, the Max response (Rattus norvegicus [1]) is reported as 51%, the EC50 (Rattus norvegicus [2]) is reported as 14 nM and the Ki [3] is reported as 0.45 nM.
`O=P(O)(O)O[C@@H]1[C@H](O)[C@@H](O[C@H]2[C@@H](OP(=O)(O)O)[C@H](n3ccnc3)O[C@@H]2CO)O[C@@H](CO)[C@H]1OP(=O)(O)O` gave a Max response (Rattus norvegicus [1]) of 57%, an EC50 (Rattus norvegicus [2]) of 108 nM and a Ki [3] of 2.19 nM.
With `O=P(O)(O)O[C@@H]1[C@H](O)[C@@H](O)[C@@H](OP(=O)(O)O)[C@H](OP(=O)(O)O)[C@@H]1O` the Max response (Rattus norvegicus [1]) was 55%, the EC50 (Rattus norvegicus [2]) was 119 nM and the Ki [3] was 2.72 nM.
For `O=P(O)(O)O[C@@H]1[C@H](O)[C@@H](O[C@H]2[C@@H](OP(=O)(O)O)[C@H](n3cnc4cncnc43)O[C@@H]2CO)O[C@@H](CO)[C@H]1OP(=O)(O)O` [PURINOPHOSTIN], the Max response (Rattus norvegicus [1]) was 52%, the EC50 (Rattus norvegicus [2]) was 18 nM and the Ki [3] was 0.8 nM.
